OXTR potentiate = human OXTR potentiators, primary screen, fluorescence, CHO-OTR cells, Fluo-8 calcium. Oxytocin receptor (Homo sapiens), P30559. Fluo-8 calcium fluorescence, potentiator mode; 0% = oxytocin EC15, 100% = EC100. activation, % at 3 µM. 320,000 compounds, 0.061% hits;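 active = activation above that plate's cutoff, the mean activation of tested compounds plus 3 SD, cut at about 6.6% in these data, passing the limit was not always enough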;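 also: 100% uses oxytocin at 75 nM as the full agonist control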
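Measured by – Fluo-8 calcium dye fluorescence · Test system – human OTR in CHO cells · Dosing – one concentration, 3.0 µM compound · Controls – EC15 oxytocin alone as 0%, 75 nM oxytocin as 100% · Evaluation – normalized max/min fluorescence ratio, % activation · Timing – 6 min pre-incubation, 100 s read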
OXTR ag = human OXTR agonists, primary screen, fluorescence, CHO-OTR cells, Fluo-8 calcium; AID 2435, 2010; Oxytocin receptor (Homo sapiens), P30559; Fluo-8 calcium fluorescence; normalized: DMSO 0%, oxytocin 100%; 320,000 compounds, 0.32% hits; activation, % at 3 µM;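 active = activation above the mean of all tested compounds plus 3 SD, cutoff set per screening run, cut at about 20% in these data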;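 also: peak over basal fluorescence ratio from a 100 s FLIPR kinetic read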
V1aR counter = agonists of human V1a receptor, primary screen, counter-screen for OXTR agonist project, fluorescence, CHO-V1R cells; Fluo-8 calcium fluorescence, agonist mode; 0% DMSO, 100% 3 nM vasopressin; activation, % at 3 µM; 320,000 compounds, 0.25% hits;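 active = activation above the mean activation of all tested compounds plus 3 SD, per screening run, cut at about 20% in these data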;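 also: signal is peak over basal fluorescence ratio across a 100 second FLIPR read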
Target sequence (P37288 whole entry, looked up): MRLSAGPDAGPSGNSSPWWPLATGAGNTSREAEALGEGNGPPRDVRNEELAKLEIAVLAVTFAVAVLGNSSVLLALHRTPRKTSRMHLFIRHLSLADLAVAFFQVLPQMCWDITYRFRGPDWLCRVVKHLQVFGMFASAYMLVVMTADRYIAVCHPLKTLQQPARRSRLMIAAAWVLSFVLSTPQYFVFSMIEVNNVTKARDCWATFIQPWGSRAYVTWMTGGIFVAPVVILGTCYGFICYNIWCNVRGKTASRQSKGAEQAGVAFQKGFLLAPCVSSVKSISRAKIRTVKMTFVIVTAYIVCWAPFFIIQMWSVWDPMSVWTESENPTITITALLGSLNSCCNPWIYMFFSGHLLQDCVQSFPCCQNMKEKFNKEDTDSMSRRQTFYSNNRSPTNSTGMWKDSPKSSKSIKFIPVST
M4 ag = human M4 muscarinic receptor agonists, primary screen, CHO-K1 cells, Fluo-8 calcium fluorescence; CHO-K1 hM4/Gqi5; vehicle 0%, full acetylcholine response 100%; 360,000 compounds, 0.14% hits; activation, % at 3 µM; AID 624127, 2012; Muscarinic acetylcholine receptor M4 (Homo sapiens), P08173;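 active = activation above the run mean over all test wells plus 3 SD, cut at about 32% in these data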;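 also: peak over basal fluorescence ratio per well then scaled between controls; 0% = DMSO wells and 100% = acetylcholine at EC100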
M4 antag = human M4 muscarinic receptor antagonists, primary screen, CHO cells, Fluo-8 calcium fluorescence. Muscarinic acetylcholine receptor M4 (Homo sapiens), P08173. CHO-hM4 cells, ACh EC80. inhibition, % at 3 µM. 360,000 compounds, 0.73% hits. AID 624125, 2012;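 active = inhibition above its plate's cutoff, the mean inhibition of sample wells plus 3 SD, cut at about 27% in these data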;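 also: 0% = acetylcholine EC80 with DMSO and 100% = DMSO without agonist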
CHRM4 PAM = human M4 muscarinic receptor positive allosteric modulators, primary screen, CHO-K1 cells, Fluo-8 calcium fluorescence; AID 624126, 2012; CHO-K1 hM4/Gqi5, ACh EC20; 0% = ACh EC20, 100% = maximal ACh; 360,000 compounds, 0.4% hits; activation, % at 3 µM;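 active = activation above its plate's cutoff, the mean activation of sample wells plus 3 SD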
Starred values were filed as active, the others as inactive. An excerpt weighted towards active compounds, which were near 1.5% of everything screened.

How did CCOc1cccc(-c2c(C(=O)N/N=C/c3ccsc3)nnn2-c2nonc2N)c1 do in these assays?
OXTR potentiate: -7; OXTR ag: 25*; V1aR counter: 24*; M4 ag: 5; M4 antag: -16; CHRM4 PAM: 7

What do the screens show for `CCOC(=O)c1ccc(N=c2scc(C)n2CC)cc1`?
OXTR potentiate: -14; OXTR ag: -2; V1aR counter: 0; M4 ag: -1; M4 antag: -8; CHRM4 PAM: -8

Results for O=[N+]([O-])c1ccccc1CNc1ccc(F)c(Cl)c1 ?
OXTR potentiate: -2; OXTR ag: -2; V1aR counter: 0; M4 ag: 0; M4 antag: 1; CHRM4 PAM: -2

What do the screens show for `CCCC1N2CC3([N+](=O)[O-])CN1CC([N+](=O)[O-])(C2)C3(C)C` (stereo unspecified)?
OXTR potentiate: 0; OXTR ag: 0; V1aR counter: 0; M4 ag: 1; M4 antag: -1; CHRM4 PAM: 20*

Results for O=C(O)c1cccc(Oc2ccc(C(=O)O)c([N+](=O)[O-])c2)c1 ?
M4 ag: 1; M4 antag: 7; CHRM4 PAM: 7

Results for O=C(Cc1ccc(Cl)cc1)Nc1ccc(Cl)cn1 ?
OXTR potentiate: -3; OXTR ag: -2; V1aR counter: -1; M4 ag: -1; M4 antag: -3; CHRM4 PAM: -2

What do the screens show for `CCCCN(C)C1=CC2=CC(=C(C#N)C#N)CCC2CC1` (stereo unspecified)?
OXTR potentiate: -23; OXTR ag: 771*; V1aR counter: 873*; M4 ag: 439*; M4 antag: 81*; CHRM4 PAM: -25

How did Cc1cccc(C)c1-n1c(C)cc(/C=N\Nc2ccc([N+](=O)[O-])cn2)c1C do in these assays?
OXTR potentiate: -6; OXTR ag: 1; V1aR counter: 2; M4 ag: 1; M4 antag: 35*; CHRM4 PAM: -17

How did CN1/C(=C/C(=O)CSc2ccccc2C(=O)O)C(C)(C)c2ccccc21 do in these assays?
OXTR potentiate: 2; OXTR ag: 2; V1aR counter: 2; M4 ag: 1; M4 antag: -1; CHRM4 PAM: -5

What do the screens show for `CN(C)CC(=O)N1c2ccccc2Sc2ccc(Cl)cc21`?
OXTR potentiate: 0; OXTR ag: 0; V1aR counter: 0; M4 ag: 1; M4 antag: 68*; CHRM4 PAM: -20

How did Cc1ccc2oc(NC3=NC4(CCCC4)C4=C(CCCC4=O)N3)nc2c1 do in these assays?
M4 ag: 0; M4 antag: 3; CHRM4 PAM: 3

How did CCOC(=O)N1CCC(NC(=S)Nc2ccc3nc(N4CCN(CC)CC4)cc(C)c3c2)CC1 do in these assays?
OXTR potentiate: 6; OXTR ag: -1; V1aR counter: 0; M4 ag: -2; M4 antag: 37*; CHRM4 PAM: -31

Results for COc1ccccc1C(=O)Nc1ccc2c(c1)nc(CN1CCN(C(C)=O)CC1)n2C ?
OXTR potentiate: -1; OXTR ag: 0; V1aR counter: 0; M4 ag: 1; M4 antag: 27*; CHRM4 PAM: 7

What do the screens show for `O=C(Nc1ccc2c(c1)OCO2)c1ccc2sc([C@H]3C[C@H](O)[C@@H](CO)O3)nc2c1`?
M4 ag: 1; M4 antag: -19; CHRM4 PAM: 16*

How did CC(C)(C)c1ccc(OCCOc2ccc(C(C)(C)C)cc2NC=O)c(NC=O)c1 do in these assays?
OXTR potentiate: -15; OXTR ag: 0; V1aR counter: 1; M4 ag: 19; M4 antag: 31*; CHRM4 PAM: -15

How did Nc1cccc2c1C(=O)N(CCOc1ccc(F)cc1)C2=O do in these assays?
OXTR potentiate: -8; OXTR ag: 2; V1aR counter: 1; M4 ag: 3; M4 antag: 10; CHRM4 PAM: -11

Screens: PubChem, The Scripps Research Institute Molecular Screening Center
